Results as given in PubChem BioAssay.
Calls of active or inactive are those of the source.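 The calls were made as follows, unless noted: active = fluorescence slope after compound addition differing from the mean of all screened samples at 99.7% confidence, in either direction; inactive = the rest.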

Key:
[1] = inhibitors of TNFa-induced NFkB p65 translocation, primary screen, imaging, HUVEC, MLSMR starter and 10KST1 sets (AID 438;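 active = inhibition above 20% together with a positive visual image hit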;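 also: compound added about 3h40 before a 20 min TNFalpha stimulation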;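 as to inhibition: signal is the nuclear over cytoplasmic p65 intensity ratio per well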); conditions: HUVEC TNFa-induced p65 nuclear translocation; cell count: measured here: nuclei count (cytotoxicity indicator), at 2.08 µM; inhibition: at 2 µM, stronger effect = higher value, 0% TNFa-plus-vehicle, 100% no-TNFa wells
[2] = reduction of polyQ htt aggregates in cells – imaging, exon1htt(103Q)mCFP cells, high-content imaging, primary screen (AID 483;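 active = visual image review flags a hit and inhibition of aggregation exceeds 20%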;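 also: compound exposure lasted 3 days before fixation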;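 as to nuclei count: percent of the per-plate median nuclei count of sample wells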); conditions: exon1htt(103Q)mCFP cell line, aggregate imaging, at 2 µM; inhibition of aggregation: stronger effect = higher value; nuclei count: measured here: cell count, toxicity
[3] = endothelial E-selectin expression blockers – imaging, HUVEC, immunofluorescence, MLSMR starter and 10KST1 sets, primary screen (AID 487;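 active = visually confirmed hit in the image check and inhibition above 20%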;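 as to inhibition: signal is fraction of cell area covered by stained E-selectin grains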;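 as to nuclei count: 100% = median nuclei count of all wells on the same plate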); conditions: HUVEC TNFalpha-induced E-selectin immunofluorescence imaging, at 2 µM; inhibition: stronger effect = higher value; nuclei count: measured here: cell number, toxicity
[4] = target: Voltage-gated potassium channel subunit beta-2 (Rattus norvegicus) (UniProt P62483); experiment: inhibitors of rat Kvbeta2 reductase activity – biochemical, NADPH fluorescence, primary screen (AID 622;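 active = fluorescence slope higher than the sample average by over 3 SD, cut at about -0.22 in these data, passing the limit was not always enough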;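 also: slope of raw intensity against log time taken from 70 to 1610 s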); conditions: recombinant KvBeta, 4-cyanobenzaldehyde reduction, at 10 µM, stronger effect = higher value
[5] = target: Voltage-gated potassium channel subunit beta-2 (Rattus norvegicus) (UniProt P62483); experiment: enhancers of rat Kvbeta2 NADPH turnover – biochemical, NADPH fluorescence, primary screen (AID 623;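 active = NADPH fluorescence slope more negative than the mean of all samples by about 3 SD, 99.7% confidence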;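 also: fluorescence intensity change per second fitted from 20 to 320 s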); conditions: Recombinant KvBeta, NADPH fluorescence decrease slope, 10 min; at 10 µM; stronger effect = lower value
[6] = target: Alpha-2C adrenergic receptor (Homo sapiens) (UniProt P18825); experiment: compounds altering alpha2C-coupled GIRK flux – cell-based, HEK293 alpha2C/GIRK1/2, thallium flux, primary screen (AID 624); conditions: thallium flux BTC fluorescence, at 10 µM, actives lie on both sides;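 also: slope of fluorescence ratio to pre-addition baseline per second over 15 to 24 s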
[7] = inhibitors of larval lipid processing in zebrafish, primary screen, whole organism, PED6 fluorescence, gall bladder and intestine (AID 686;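 active = a full or partial loss of lipid-probe fluorescence in the fish gall bladder, intestine or both, judged by eye; inactive = no fluorescence loss, or compound toxic to the fish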;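 also: larvae 5 to 7 days old with five fish per well; signal comes from phospholipase A2 cleavage of quenched PED6 carried via bile; overnight exposure to compound and PED6 before scoring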); conditions: Zebrafish larvae PED6 lipid processing, fluorescence scoring; screened at 20 µM (by protocol)
Outline: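 System: live zebrafish larvae aged 5-7 days, whole organism; measure: graded gall bladder and intestinal fluorescence inhibition per well; incubation: overnight exposure; reagent: ingested quenched lipid PED6 at 100 nM; signal: By-eye fluorescence microscopy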

[8] = blockers of RIG-like receptor reporter activation – cell-based, Sendai virus stimulus, luciferase, 10K MLSCN set, TLR/RLR signaling modifier project, primary screen (AID 602276;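 active = inhibition at or above 50% at 10 µM; inactive = inhibition below 50%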;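 also: firefly luciferase from ISG56 promoter only with Renilla not read in this screen; 0% = Sendai virus plus DMSO and 100% = medium plus DMSO without virus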); conditions: HEK293 RL24 IRF3 luciferase reporter, at 10 µM, stronger effect = higher value
[9] = TLR3 IRF3 reporter activation blockers – cell-based, poly I:C stimulus, luciferase, 10K MLSCN set, primary screen (AID 602277;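 active = inhibition of the reporter signal at or above 50%; inactive = inhibition below 50%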); conditions: HEK293-TLR3 RL24 IRF3 luciferase reporter, at 10 µM, stronger effect = higher value

Alpha-2C adrenergic receptor (Homo sapiens), sequence (P18825 whole entry, looked up): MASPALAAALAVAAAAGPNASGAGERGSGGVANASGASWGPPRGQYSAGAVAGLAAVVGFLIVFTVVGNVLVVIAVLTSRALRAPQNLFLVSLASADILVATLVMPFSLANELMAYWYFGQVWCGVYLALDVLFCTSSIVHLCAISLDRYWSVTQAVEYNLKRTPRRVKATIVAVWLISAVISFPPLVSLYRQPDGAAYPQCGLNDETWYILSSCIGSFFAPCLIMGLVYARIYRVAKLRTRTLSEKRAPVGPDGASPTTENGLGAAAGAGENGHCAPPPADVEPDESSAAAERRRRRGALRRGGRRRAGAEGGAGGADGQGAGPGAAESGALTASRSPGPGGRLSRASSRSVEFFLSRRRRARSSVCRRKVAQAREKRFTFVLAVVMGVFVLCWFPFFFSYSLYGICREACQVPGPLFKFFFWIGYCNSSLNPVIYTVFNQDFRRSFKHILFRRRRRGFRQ
Voltage-gated potassium channel subunit beta-2 (Rattus norvegicus), sequence (P62483 whole entry, looked up): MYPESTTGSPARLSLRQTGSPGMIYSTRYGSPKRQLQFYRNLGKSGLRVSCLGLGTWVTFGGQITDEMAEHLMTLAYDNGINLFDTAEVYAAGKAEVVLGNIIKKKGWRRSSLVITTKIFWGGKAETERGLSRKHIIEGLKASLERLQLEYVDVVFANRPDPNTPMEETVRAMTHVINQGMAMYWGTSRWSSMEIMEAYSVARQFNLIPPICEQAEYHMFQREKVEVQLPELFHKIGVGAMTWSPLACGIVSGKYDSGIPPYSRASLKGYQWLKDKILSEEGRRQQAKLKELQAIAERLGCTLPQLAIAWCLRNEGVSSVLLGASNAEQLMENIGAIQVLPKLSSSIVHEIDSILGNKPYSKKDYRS

| Structure (SMILES) | cell count [1] | inhibition [1] | inhibition of aggregation [2] | nuclei count [2] | inhibition [3] | nuclei count [3] | fluorescence slope [4] | NADPH fluorescence slope [5] | slope [6] | outcome [7] | inhibition [8] | inhibition [9] |
| --- | --- | --- | --- | --- | --- | --- | --- | --- | --- | --- | --- | --- |
| C(=N\n1cnnc1)/c1cccc(OCCOc2ccccc2)c1 | 237 | 7.1% (inactive) | 0% (inactive) | 96% | -33.2% (inactive) | 108% | -0.351 (inactive) | -3.7e-05 (inactive) | 0.00586 (inactive) | inactive | -29.6% (inactive) | -51.4% (inactive) |
| CCC(CCC(=O)Nc1cccc(C(=O)O)c1)C(=O)O (centres undefined) | 506 | 8.8% (inactive) | 10.2% (inactive) | 86.5% | 49.6% (inactive) | 74.2% | -0.448 (inactive) | -2.4e-05 (inactive) | 0.00563 (inactive) | inactive | 4.27% (inactive) | -4.76% (inactive) |
| O=C(c1cnn2c(C(F)F)cc(-c3ccccc3)nc12)N1CCN2CCCC2C1 (centres undefined) | 223 | -3.7% (inactive) | 13% (inactive) | 100% | -87.1% (inactive) | 129% | -0.251 (inactive) | -1.6e-05 (inactive) | 0.00468 (inactive) | inactive | 15.8% (inactive) | 32.7% (inactive) |
| Cc1cccc(C)c1NC(=O)COC(=O)c1nonc1N | 429 | -1.3% (inactive) | 3.6% (inactive) | 99.3% | 32.7% (inactive) | 87.2% | -0.34 (inactive) | -6.4e-05 (inactive) | 0.0052 (inactive) | inactive | 4.72% (inactive) | 2% (inactive) |
| Nc1ccc(S(=O)(=O)c2cccc(N)c2)cc1 | 655 | -8.6% (inactive) | -8.8% (inactive) | 81.5% | -2.1% (inactive) | 108% | -0.435 (inactive) | -1.3e-05 (inactive) | 0.00439 (inactive) | inactive | 15.4% (inactive) | 15.8% (inactive) |
| CC1(C)CC2CC(C)(CN2S(=O)(=O)c2ccc(N)cc2)C1 (centres undefined) | 613 | -9.2% (inactive) | 30.3% (inactive) | 79.8% | 65.6% (inactive) | 60.2% | -0.374 (inactive) | -6.2e-05 (inactive) | 0.00585 (inactive) | inactive | 10.2% (inactive) | 18.5% (inactive) |
| O=C1NC(=O)C(CC(=O)N(c2ccccc2)C2(C(=O)NC3CCCC3)CCCCC2)N1 (centres undefined) | 384 | -1.1% (inactive) | 25.6% (inactive) | 83.3% | -24.5% (inactive) | 108% | -0.391 (inactive) | -1.3e-05 (inactive) | 0.00517 (inactive) | inactive | 14.9% (inactive) | 11.4% (inactive) |
| CCOc1ccccc1C(=O)Nn1c(C2CCC2)nc2ccccc2c1=O | 292 | -14% (inactive) | -21.7% (inactive) | 7.3% | -38.2% (inactive) | 98.8% | -0.467 (inactive) | -5.5e-05 (inactive) | 0.00459 (inactive) | inactive | 20.9% (inactive) | 37.7% (inactive) |
| Cc1onc(-c2c(F)cccc2Cl)c1C(=O)Nc1nc2c(s1)CCCC2 | 250 | 5.1% (inactive) | 14.6% (inactive) | 101% | 38.1% (inactive) | 77.9% | -0.467 (inactive) | -9.4e-06 (inactive) | 0.00615 (inactive) | inactive | -235% (inactive) | 99.1% (active) |
| Cc1ccc2c(c1C)NC(C(=O)O)C1CC=CC21 (centres undefined) | 371 | 1.6% (inactive) | -10.5% (inactive) | 77.6% | -11.4% (inactive) | 114% | -0.373 (inactive) | -2.5e-05 (inactive) | 0.00434 (inactive) | inactive | 13.7% (inactive) | 18.5% (inactive) |
| C#CCSc1nc(-c2cccs2)ccc1C#N | 340 | -1% (inactive) | -15% (inactive) | 92.8% | -85.2% (inactive) | 112% | -0.5 (inactive) | 5.7e-06 (inactive) | 0.00646 (inactive) | inactive | -10.7% (inactive) | 5.18% (inactive) |
| O=C(CN1CCN(c2nc(-c3ccc(Cl)cc3)cs2)CC1)NCc1ccco1 | 638 | -7.3% (inactive) | 9.3% (inactive) | 90.1% | -53.5% (inactive) | 108% | -0.463 (inactive) | -3.9e-05 (inactive) | 0.00435 (inactive) | inactive | -3.86% (inactive) | 98.3% (active) |
| CCCc1ccccc1OCCNC(C)=O | 585 | 9.6% (inactive) | 18.6% (inactive) | 116% | -76.7% (inactive) | 105% | -0.366 (inactive) | -3.9e-06 (inactive) | 0.00527 (inactive) | inactive | -4.34% (inactive) | 3.6% (inactive) |
| CC1(C)C(c2cccs2)=[N+]([O-])C2(CCCCC/C2=N\O)N1O (centres undefined) | 423 | 0.5% (inactive) | 5.7% (inactive) | 91.7% | -97.1% (inactive) | 112% | -0.46 (inactive) | -4.9e-05 (inactive) | 0.00609 (inactive) | inactive | 15.7% (inactive) | 15.3% (inactive) |
| CCOC(=O)c1ccccc1NC1CC(=O)N(c2ccccc2C)C1=O (centres undefined) | 242 | 6.7% (inactive) | 12.6% (inactive) | 97.9% | 8.6% (inactive) | 94.8% | -0.262 (inactive) | 9.8e-06 (inactive) | 0.00569 (inactive) | inactive | -4.41% (inactive) | -8.61% (inactive) |
| COC(=O)c1ccccc1NC(=O)C12CCC(C)(C(=O)O1)C2(C)C (centres undefined) | 358 | 1.7% (inactive) | -12.1% (inactive) | 106% | 29.1% (inactive) | 92.7% | -0.433 (inactive) | -4.4e-05 (inactive) | 0.00406 (inactive) | inactive | 20.2% (inactive) | 22.6% (inactive) |
| COc1cc(SC)ccc1C(=O)Nc1ccccc1C#N | 417 | 3.9% (inactive) | -95.3% (inactive) | 2.1% | -147% (inactive) | 111% | -0.449 (inactive) | -1.3e-05 (inactive) | 0.00527 (inactive) | inactive | -42.4% (inactive) | -61.5% (inactive) |
| CCc1ccc2[nH]c(=O)c(C(c3nnnn3CC3CCCO3)N3CCN4CCCC4C3)cc2c1 (centres undefined) | 314 | 12.3% (inactive) | -16.9% (inactive) | 107% | 13.9% (inactive) | 102% | -0.382 (inactive) | -5.9e-05 (inactive) | 0.00534 (inactive) | inactive | 9.53% (inactive) | 4.74% (inactive) |
| COc1ccc(NC(=O)Nc2ccc(N3CCCC3=O)cc2)cc1OC | 462 | 4% (inactive) | -6.3% (inactive) | 102% | -4.9% (inactive) | 120% | -0.368 (inactive) | -3.2e-05 (inactive) | 0.0047 (inactive) | inactive | 4.01% (inactive) | -16.1% (inactive) |
| COc1ccc2cc(C(c3nnnn3C(C)(C)C)N3CCc4ccccc4C3)c(=O)[nH]c2c1 (centres undefined) | 311 | 11.9% (inactive) | 5.3% (inactive) | 100% | 1% (inactive) | 94.4% | -0.347 (inactive) | -5.8e-05 (inactive) | 0.00475 (inactive) | inactive | 24.2% (inactive) | 44.5% (inactive) |
| O=C(O)CCc1ccc(-c2cccs2)n1NC(=O)c1ccccc1Br | 338 | -5.2% (inactive) | 2.7% (inactive) | 94.1% | -46.9% (inactive) | 115% | -0.416 (inactive) | -5.2e-05 (inactive) | 0.0044 (inactive) | inactive | 19.5% (inactive) | 14.2% (inactive) |
| Cc1ccc(-c2nn[nH]n2)cc1 | 334 | -7.1% (inactive) | -16.2% (inactive) | 117% | -4.4% (inactive) | 123% | -0.474 (inactive) | -3.8e-05 (inactive) | 0.00429 (inactive) | inactive | 4.2% (inactive) | 10.7% (inactive) |
| CCC(=O)Nc1cc(Cl)ccc1N1CCN(C(=O)CC)CC1 | 376 | 2.1% (inactive) | 16.1% (inactive) | 102% | -17.9% (inactive) | 90.8% | -0.465 (inactive) | -1.2e-05 (inactive) | 0.00532 (inactive) | inactive | 18.6% (inactive) | 16.6% (inactive) |
| O=C(COC(=O)CCOc1ccccc1)Nc1ccc(Cl)cn1 | 723 | 5.7% (inactive) | -12.2% (inactive) | 101% | 35.5% (inactive) | 88.1% | -0.489 (inactive) | -1.8e-05 (inactive) | 0.00492 (inactive) | inactive | 5.25% (inactive) | 8.02% (inactive) |
| CCOC(=O)c1cc(-c2ccccc2)sc1N | 389 | -0.7% (inactive) | 3.4% (inactive) | 102% | -104% (inactive) | 107% | -0.351 (inactive) | -2e-05 (inactive) | 0.0052 (inactive) | inactive | -40.8% (inactive) | -102% (inactive) |
| COc1cc(CO)cc(-c2cc(CO)cc(OC)c2OC)c1OC | 547 | 3.5% (inactive) | 19.5% (inactive) | 76.2% | 49.8% (inactive) | 60.6% | -0.367 (inactive) | -5.9e-05 (inactive) | 0.00523 (inactive) | inactive | 11.3% (inactive) | 15.6% (inactive) |
| C=CCC1(O)C(=O)Nc2ccccc21 (centres undefined) | 585 | -13.3% (inactive) | -5.5% (inactive) | 106% | -66.6% (inactive) | 115% | -0.339 (inactive) | -5.2e-05 (inactive) | 0.00522 (inactive) | inactive | 16.6% (inactive) | 18.3% (inactive) |
